Assay results from ChEMBL document CHEMBL1255219, “Discovery of a β-d-2'-deoxy-2'-α-fluoro-2'-β-C-methyluridine nucleotide prodrug (PSI-7977) for the treatment of hepatitis C virus” (J Med Chem, 2010).
pIC50: −log10 of the molar value.

How the values were obtained:
[1] = test system: Rattus norvegicus; assay: AUC (0 to infinity) in rat liver assessed as 2'-F-2'-C-Methyluridine-5''-TP level at 50 mg/kg, po; format: ADME, organism-based; parameters: time infinity, dose 50 mg/kg, route oral; details: in vivo
Method in brief: (§1)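 Rats given a single oral gavage dose of 50 mg/kg in 0.5% carboxymethylcellulose sodium, 5 mL/kg. Livers taken at 0.5, 1, 2, 4, 6 and 12 h after CO2 sacrifice and ice-cold saline perfusion, then snap-frozen. Homogenized in 3 volumes of cold 70% methanol with 20 mM EDTA/EGTA. Triphosphate measured by LC/MS/MS (ESI, MRM negative mode), noncompartmental analysis.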

[2] = test system: Rattus norvegicus; assay: Cmax in rat liver assessed as 2'-F-2'-C-Methyluridine-5''-TP level at 50 mg/kg, po; format: ADME, organism-based; parameters: dose 50 mg/kg, route oral; details: in vivo; method in brief: as §1
[3] = Half life in human liver S9 fraction at 100 uM; format: ADME, subcellular
Method in brief: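 Compound at 100 μM in 50 mM K2HPO4 pH 7.4 with 5 mM MgCl2. Started with 4 mg/mL human liver S9 at 37 °C. Samples at 0–24 h quenched with acetonitrile. Parent remaining measured by LC/MS/MS peak area relative to 0 h, and half-life calculated.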

[4] = test system: Rattus norvegicus; assay: AUC (0 to t) in rat liver assessed as 2'-F-2'-C-Methyluridine-5''-TP level at 50 mg/kg, po; format: ADME, organism-based; parameters: dose 50 mg/kg, route oral; details: in vivo; method in brief: as §1
[5] = test system: Rattus norvegicus; assay: Tmax in rat liver assessed as 2'-F-2'-C-Methyluridine-5''-TP level at 50 mg/kg, po; format: ADME, organism-based; parameters: dose 50 mg/kg, route oral; details: in vivo; method in brief: as §1
[6] = organism: Homo sapiens; assay: Half life in human plasma at 100 uM
[7] = test system: Hepatitis C virus; assay: Antiviral activity against HCV infected in human clone A cells assessed as inhibition of cellular rRNA replication at 50 uM; format: functional, Hepacivirus hominis
[8] = test system: Hepatitis C virus; assay: Antiviral activity against HCV infected in human clone A cells; format: functional, Hepacivirus hominis; details: Hepatitis C virus
Method in brief: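 Clone A replicon cells seeded at 1500 cells/well. Compounds serially diluted in G418-free culture medium and added, then incubated 4 days at 37 °C in 5% CO2. HCV RNA quantified by real-time RT-PCR as ΔCt relative to the mean no-drug control.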

[9] = Half life in simulated intestinal fluid of pH 7.5 at 50 ug/mL; format: physicochemical
Method in brief: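 Compound at 50 μg/mL in simulated gastric fluid (pH 1.2) or simulated intestinal fluid (pH 7.5), 37 °C, 20 h. Injected by reverse-phase HPLC every 2 h, peak area at 260 nm.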

[10] = Half life in simulated gastric fluid at pH 1.2 at 50 ug/mL; format: physicochemical
Method in brief: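 Compound at 50 μg/mL in simulated gastric fluid (pH 1.2) or simulated intestinal fluid (pH 7.5), 37 °C, 20 h. Injected by reverse-phase HPLC every 2 h, peak area at 260 nm. Percent parent remaining relative to 0 h, giving half-life.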

[11] = test system: Cynomolgus monkey; assay: Metabolic stability in cynomolgus monkey liver assessed as prodrug level at 50 mg/kg, po; format: ADME, organism-based, Macaca fascicularis; parameters: dose 50 mg/kg, route oral; details: in vivo
Method in brief: (§2)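 Dogs and cynomolgus monkeys gavaged once daily with 50 mg/kg in 20% w/v hydroxypropyl-β-cyclodextrin for 4 days. At 4 h postdose on day 4, under pentobarbital, the liver was perfused with ice-cold saline via a portal cannula. Five lobe samples were snap-frozen and homogenized in 3 volumes of cold 70% methanol with 20 mM EDTA/EGTA. Prodrug and triphosphate measured by LC/MS/MS.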

[12] = Cytotoxicity against human erythroid progenitor cells after 14 to 16 days
[13] = Cmax in cynomolgus monkey plasma at 50 mg/kg, po qd for 4 days; format: ADME, organism-based, Macaca fascicularis; parameters: dose 50 mg/kg, route oral
Method in brief: (§3)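 Oral gavage (dog gastric, monkey nasogastric), 50 mg/kg in 20% w/v hydroxypropyl-β-cyclodextrin in water, 2.5 mL/kg, once daily for 4 consecutive days. Blood sampled into K2EDTA at 1, 2, 4, 6, 12 and 24 h postdose on day 3. Prodrug in plasma quantified by LC/MS/MS, noncompartmental analysis.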

[14] = Tmax in cynomolgus monkey plasma at 50 mg/kg, po qd for 4 days; format: ADME, organism-based, Macaca fascicularis; parameters: dose 50 mg/kg, route oral; method in brief: as §3
[15] = test system: Rattus norvegicus; assay: Toxicity in rat assessed as change in liver weight at 50 to 1800 mg/kg, po after 14 days; format: organism-based; parameters: dose 50-1800 mg/kg, route oral; details: in vivo, 336 h
Method in brief: (§4)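 Rats (CD SD, 4–5 weeks, 76–100 g) given a single oral dose of 50, 300 or 1800 mg/kg, or vehicle (30% PEG400/30% Tween 20/20% corn oil/20% water). Observed daily for 14 days with daily body weights. Necropsy on day 15 with macroscopic examination and liver and paired kidney weights.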

[16] = AUC (0 to infinity) in dog plasma at 50 mg/kg, po qd for 4 days; format: ADME, organism-based, Canis lupus familiaris; parameters: time infinity, dose 50 mg/kg, route oral; method in brief: as §3
[17] = test system: Rattus norvegicus; assay: Toxicity in rat assessed as change in kidney weight at 50 to 1800 mg/kg, po after 14 days; format: organism-based; parameters: dose 50-1800 mg/kg, route oral; details: in vivo, 336 h; method in brief: as §4
[18] = Tmax in dog plasma at 50 mg/kg, po qd for 4 days; format: ADME, organism-based, Canis lupus familiaris; parameters: dose 50 mg/kg, route oral; method in brief: as §3
[19] = Cytotoxicity against HuH7 cells at 100 uM; format: cell-based; details: human, huh-7, 100 µM
Method in brief: (§5)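 Huh7, HepG2 and BxPC3 cells at 2 × 10^3 per well, CEM at 5 × 10^3 per well. Compound serially diluted from 100 μM, 8 days at 37 °C. MTS added for 2 h, absorbance read at 490 nm with medium-only blanks. CC50 taken relative to untreated cells.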

[20] = Cytotoxicity against human BxPC3 cells at 100 uM; format: cell-based; details: bxpc-3, 100 µM; method in brief: as §5
[21] = Cmax in dog plasma at 50 mg/kg, po qd for 4 days; format: ADME, organism-based, Canis lupus familiaris; parameters: dose 50 mg/kg, route oral; method in brief: as §3
[22] = test system: HepG2; assay: Cytotoxicity against human HepG2 cells at 100 uM; format: cell-based; details: hepg2, 100 µM; method in brief: as §5
[23] = test system: Rattus norvegicus; assay: Toxicity in rat assessed as change in body weight at 50 to 1800 mg/kg, po after 14 days; format: organism-based; parameters: dose 50-1800 mg/kg, route oral; details: in vivo, 336 h; method in brief: as §4
[24] = test system: Canis familiaris; assay: Metabolic stability in dog liver assessed as 2'-F-2'-C-Methyluridine-5''-triphosphate level at 50 mg/kg, po; format: ADME, organism-based, Canis lupus familiaris; parameters: dose 50 mg/kg, route oral; details: in vivo; method in brief: as §2
[25] = Cytotoxicity against human myeloid progenitor cells after 14 to 16 days
[26] = test system: Canis familiaris; assay: Metabolic stability in dog liver assessed as prodrug level at 50 mg/kg, po; format: ADME, organism-based, Canis lupus familiaris; parameters: dose 50 mg/kg, route oral; details: in vivo; method in brief: as §2
[27] = AUC (0 to t) in dog plasma at 50 mg/kg, po qd for 4 days; format: ADME, organism-based, Canis lupus familiaris; parameters: dose 50 mg/kg, route oral; method in brief: as §3
[28] = Permeability by PAMPA assay; format: ADME; details: read-out: permeability
Method in brief: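 PAMPA with a lecithin-in-dodecane (20 mg/mL) coated filter donor. Donor held 200 μg/mL compound in PBS pH 7.4 with 2% DMSO; acceptor held PBS with 2% DMSO. Left 24 h. Donor and acceptor concentrations measured by LC/MS/MS (MRM), and Pe calculated from concentrations, volumes, filter area and time.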

[29] = test system: Rattus norvegicus; assay: Toxicity in rat assessed as mortality at 50 to 1800 mg/kg, po after 14 days; format: organism-based; parameters: dose 50-1800 mg/kg, route oral; details: in vivo, 336 h; method in brief: as §4
[30] = test system: CCRF-CEM; assay: Cytotoxicity against human CEM cells at 100 uM; format: cell-based; method in brief: as §5
[31] = test system: Rattus norvegicus; assay: Toxicity in rat assessed as change in macroscopic pathology at 50 to 1800 mg/kg, po after 14 days; format: organism-based; parameters: dose 50-1800 mg/kg, route oral; details: in vivo, 336 h; method in brief: as §4

Compound: CC(C)OC(=O)[C@H](C)NP(=O)(OC[C@H]1O[C@@H](n2ccc(=O)[nH]c2=O)[C@](C)(F)[C@@H]1O)Oc1ccc(F)cc1 (some centres not stated)
- AUC [1]: 7375 ng·h/g
- Cmax [2]: 519 ng/g
- half-life at 100 µM [3]: 0.42 h
- AUC [4]: 6140 ng·h/g
- Tmax [5]: 6 h
- half-life at 100 µM [6]: > 24 h
- inhibition at 50 µM [7]: 0%
- EC90 [8]: 770 nM
- half-life at 50 ug/mL [9]: > 20 h
- half-life at 50 ug/mL [10]: > 20 h

Compound: C[C@H](NP(=O)(OC[C@H]1O[C@@H](n2ccc(=O)[nH]c2=O)[C@](C)(F)[C@@H]1O)Oc1ccc(F)cc1)C(=O)OC1CCCCC1 (some centres not stated)
- Drug uptake [11]: 13 ng/g
- AUC [1]: 9888 ng·h/g
- Cmax [2]: 716 ng/g
- pIC50 [12]: 4.43
- half-life at 100 µM [3]: 0.18 h
- Cmax [13]: 1.8 ng/mL
- Tmax [14]: 6 h
- AUC [4]: 8937 ng·h/g
- Tmax [5]: 4 h
- Activity [15]: Non-toxic
- AUC(0-inf) [16]: 62 ng·h/mL
- Activity [17]: Non-toxic
- half-life at 100 µM [6]: > 24 h
- Tmax [18]: 0.25 h
- Activity [19]: Non-toxic
- Activity [20]: Non-toxic
- Cmax [21]: 36 ng/mL
- Activity [22]: Non-toxic
- Activity [23]: Non-toxic
- inhibition at 50 µM [7]: 52.1%
- EC90 [8]: 40 nM
- Drug uptake [24]: 476 ng/g
- pIC50 [25]: 4.52
- Drug uptake [26]: 8.72 ng/g
- AUC(0-t) at 96 h [27]: 54 ng·h/mL
- Papp [28]: 0.488 ×10⁻⁶ cm/s
- Activity [29]: Non-toxic
- Activity [30]: Non-toxic
- half-life at 50 ug/mL [9]: > 20 h
- Activity [31]: Non-toxic
- half-life at 50 ug/mL [10]: 20 h

Compound: CCOC(=O)[C@H](C)NP(=O)(OC[C@H]1O[C@@H](n2ccc(=O)[nH]c2=O)[C@](C)(F)[C@@H]1O)Oc1ccc(F)cc1 (some centres not stated)
- AUC [1]: 5423 ng·h/g
- Cmax [2]: 291 ng/g
- half-life at 100 µM [3]: 0.23 h
- AUC [4]: 4191 ng·h/g
- Tmax [5]: 4 h
- half-life at 100 µM [6]: > 8 h
- inhibition at 50 µM [7]: 55.3%
- EC90 [8]: 760 nM
- half-life at 50 ug/mL [9]: > 20 h
- half-life at 50 ug/mL [10]: 17 h

Compound: CCC(C)OC(=O)[C@H](C)NP(=O)(OC[C@H]1O[C@@H](n2ccc(=O)[nH]c2=O)[C@](C)(F)[C@@H]1O)Oc1ccccc1 (some centres not stated)
- inhibition at 50 µM [7]: 93.8%
- EC90 [8]: 60 nM

Compound: C[C@H](NP(=O)(OC[C@H]1O[C@@H](n2ccc(=O)[nH]c2=O)[C@](C)(F)[C@@H]1O)Oc1ccccc1)C(=O)OC1CCCCC1 (some centres not stated)
- AUC [1]: 8831 ng·h/g
- Cmax [2]: 557 ng/g
- half-life at 100 µM [3]: 1.4 h
- AUC [4]: 6487 ng·h/g
- Tmax [5]: 2 h
- half-life at 100 µM [6]: > 24 h
- inhibition at 50 µM [7]: 61%
- EC90 [8]: 250 nM
- half-life at 50 ug/mL [9]: > 20 h
- half-life at 50 ug/mL [10]: 17 h

Compound: CC(C)OC(=O)[C@H](C)NP(=O)(OC[C@H]1O[C@@H](n2ccc(=O)[nH]c2=O)[C@](C)(F)[C@@H]1O)Oc1ccc(Cl)cc1 (some centres not stated)
- AUC [1]: 8468 ng·h/g
- Cmax [2]: 339 ng/g
- half-life at 100 µM [3]: 0.35 h
- AUC [4]: 5143 ng·h/g
- Tmax [5]: 1 h
- half-life at 100 µM [6]: > 24 h
- inhibition at 50 µM [7]: 0%
- EC90 [8]: 420 nM
- half-life at 50 ug/mL [9]: > 20 h
- half-life at 50 ug/mL [10]: > 20 h

Compound: COC(=O)[C@H](C)NP(=O)(OC[C@H]1O[C@@H](n2ccc(=O)[nH]c2=O)[C@](C)(F)[C@@H]1O)Oc1ccc(Cl)cc1Cl (some centres not stated)
- inhibition at 50 µM [7]: 10.9%
- EC90 [8]: 690 nM

Compound: COC(=O)C1(NP(=O)(OC[C@H]2O[C@@H](n3ccc(=O)[nH]c3=O)[C@](C)(F)[C@@H]2O)Oc2ccc(F)cc2)CC1 (some centres not stated)
- inhibition at 50 µM [7]: 0%
- EC90 [8]: > 50000 nM
